Test results: ChEMBL document CHEMBL1143198, “Potent, nonpeptide inhibitors of human mast cell tryptase. Synthesis and biological evaluation of novel spirocyclic piperidine amide derivatives” (Bioorg Med Chem Lett, 2008)
The source made the active and inactive calls. No cut-off for these calls is given here.

Key:
[1] = Inhibition of human lung beta tryptase by chromogenic assay
Homo sapiens [2] = species on record: Homo sapiens; experiment: Ratio of IC50 for human trypsin to IC50 for human tryptase
Outline: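 Human lung β-tryptase: 1 nM, H-D-HHT-Ala-Arg-pNA 500 µM, Tris/Hepes/NaCl/PEG buffer, pH 7.4. Human pancreatic trypsin: 1.8 nM, N-α-Z-D-Arg-Gly-Arg-pNA 60 µM, 200 mM NaCl, 50 mM Hepes, 0.5% octyl glucoside, pH 7.4.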

Trypsin = Trypsin (Homo sapiens, UniProt P07477+P07478+P35030); experiment: Inhibition of human trypsin by chromogenic assay; assay type: protein assay
[3] = Half life in orally dosed rat; assay type: ADME, organism-based; conditions: in vivo, po
[4] = Oral bioavailability in dog; assay type: ADME, organism-based, Canis lupus familiaris; conditions: in vivo
[5] = Cmax in orally dosed dog; assay type: ADME, organism-based, Canis lupus familiaris; design: route oral; conditions: in vivo, po
[6] = target: Amine oxidase [flavin-containing] B (Homo sapiens, UniProt P27338); experiment: Inhibition of monoamine oxidase B
Cytochrome P450 2C19 = Cytochrome P450 2C19 (Homo sapiens, UniProt P33261); experiment: Inhibition of human CYP2C19; assay type: ADME
Outline: (§1)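 IC50 for cytochrome P450 isozyme inhibition was measured in isolated human liver microsomes.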

monoamine oxidase B = experiment: Stability in presence of monoamine oxidase B after 30 mins; assay type: ADME; conditions: read-out: Stability
Outline: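 The compound was tested as an MAO-B substrate, with parent remaining measured at 30 min. Benzylamine was run as a reference substrate.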

[7] = target: Amine oxidase [flavin-containing] A (Homo sapiens, UniProt P21397); experiment: Inhibition of monoamine oxidase A
[8] = Metabolic stability in human liver microsomes after 60 mins; assay type: ADME, Microsome; conditions: read-out: Stability
Cytochrome P450 2C9 = Cytochrome P450 2C9 (Homo sapiens, UniProt P11712); experiment: Inhibition of human CYP2C9; assay type: ADME
Outline: as §1

Cytochrome P450 1A2 = Cytochrome P450 1A2 (Homo sapiens, UniProt P05177); experiment: Inhibition of human CYP1A2; assay type: ADME
Outline: as §1

Cytochrome P450 3A4 = Cytochrome P450 3A4 (Homo sapiens, UniProt P08684); experiment: Inhibition of human CYP3A4; assay type: ADME
Outline: as §1

Canis familiaris = experiment: Volume of distribution in orally dosed dog; assay type: ADME, organism-based, Canis lupus familiaris; conditions: in vivo, po
[9] = Cmax in orally dosed rat; assay type: ADME, organism-based; design: route oral; conditions: in vivo, po
Cytochrome P450 2D6 = Cytochrome P450 2D6 (Homo sapiens, UniProt P10635); experiment: Inhibition of human CYP2D6; assay type: ADME
Outline: as §1

[10] = Half life in orally dosed dog; assay type: ADME, organism-based, Canis lupus familiaris; conditions: in vivo, po
[11] = Oral bioavailability in rat; assay type: ADME, organism-based; conditions: in vivo
Rattus norvegicus = experiment: Volume of distribution in orally dosed rat; assay type: ADME, organism-based; conditions: in vivo, po
[12] = Metabolic stability in human liver microsomes assessed as half life; assay type: ADME, Microsome
Cavia porcellus [13] = experiment: Antiinflammatory activity in ovalbumin-sensitized guinea pig asthma model assessed as increase in dynamic lung compliance at 20 mg/kg, po BID for 3 days relative to control; assay type: functional
Outline: (§2)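 Ovalbumin-sensitized guinea pigs received the benzoate salt orally at 20 mg/kg twice daily for 3 days, then once on Day 4 at 2 h before ovalbumin challenge.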

Cavia porcellus [14] = experiment: Antiinflammatory activity in ovalbumin-sensitized guinea pig asthma model assessed as reduction in total WBC cell count at 20 mg/kg, po BID for 3 days relative to control; assay type: functional; design: scale not given: the % may be the effect or the level left
Outline: as §2

Cavia porcellus [15] = experiment: Antiinflammatory activity in ovalbumin-sensitized guinea pig asthma model assessed as reduction in total lung resistance at 20 mg/kg, po BID for 3 days relative to control; assay type: functional; design: scale not given: the % may be the effect or the level left
Outline: as §2

Plasma = experiment: Drug level in sheep plasma; assay type: ADME, cell-free, Ovis aries
[16] = target: Tissue-type plasminogen activator (Homo sapiens) (UniProt P00750); experiment: Inhibition of tPA at 10 uM
[17] = target: Prothrombin (Homo sapiens) (UniProt P00734); experiment: Inhibition of thrombin at 10 uM
[18] = target: Neutrophil elastase (Homo sapiens) (UniProt P08246); experiment: Inhibition of human leukocyte elastase at 10 uM
[19] = Inhibition of chymotrypsin at 10 uM
[20] = Inhibition of streptokinase at 10 uM
[21] = target: Coagulation factor X (Homo sapiens) (UniProt P00742); experiment: Inhibition of factor 10a at 50 uM
Chymase (Homo sapiens) = Chymase (Homo sapiens) (UniProt P23946); experiment: Inhibition of chymase at 50 uM
[22] = target: Plasminogen (Homo sapiens) (UniProt P00747); experiment: Inhibition of plasmin at 10 uM
[23] = target: Plasma kallikrein (Homo sapiens) (UniProt P03952); experiment: Inhibition of kallikrein at 10 uM
[24] = target: Urokinase-type plasminogen activator (Homo sapiens) (UniProt P00749); experiment: Inhibition of uPA at 10 uM
Ovis aries [25] = experiment: Antiinflammatory activity in Ascaris suum-sensitized sheep asthma model assessed as blockade of early-phase airway response at 30 mg/kg, po BID after 8 hrs; assay type: functional, organism-based; design: dose 30 mg/kg
Outline: (§3)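 Conscious, antigen-sensitized allergic sheep were dosed by oral gavage with the benzoate salt at 30 mg/kg twice on Day 1, and on Day 2 at 2 h before antigen challenge. Airway resistance (SR_L) was monitored for 8 h after challenge: early phase 0–4 h, late phase 4–8 h. Airway hyper-reactivity to carbachol (PC₄₀₀) was measured at 24 h.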

Ovis aries [26] = experiment: Antiinflammatory activity in Ascaris suum-sensitized sheep asthma model assessed as blockade of late-phase airway response at 30 mg/kg, po BID after 8 hrs; assay type: functional, organism-based; design: dose 30 mg/kg
Outline: as §3

[27] = target: Coagulation factor VII (Homo sapiens) (UniProt P08709); experiment: Inhibition of factor 7a at 10 uM
[28] = target: Cathepsin G (Homo sapiens) (UniProt P08311); experiment: Inhibition of cathepsin G at 50 uM
Ovis aries [29] = experiment: Antiinflammatory activity in Ascaris suum-sensitized sheep asthma model assessed as increase in airway hyperactivity at 30 mg/kg, po BID after 24 hrs relative to carbachol; assay type: functional, organism-based; design: dose 30 mg/kg
Outline: as §3

Homo sapiens [30] = species on record: Homo sapiens; experiment: Inhibition of human recombinant beta tryptase at 50 uM by chromogenic assay; conditions: in the assay text read “human lung beta tryptase” for “human recombinant beta tryptase”
Outline: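 A405 followed for 15 min at 22 °C after enzyme addition. Percent inhibition at 50 µM compared initial velocities with and without inhibitor.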

Coagulation factor VII (Homo sapiens), sequence (P08709 61-212 limits assumed): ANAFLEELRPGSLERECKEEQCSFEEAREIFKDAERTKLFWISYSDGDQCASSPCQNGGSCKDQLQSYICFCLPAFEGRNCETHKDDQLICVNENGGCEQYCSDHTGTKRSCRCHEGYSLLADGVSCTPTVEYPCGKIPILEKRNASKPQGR
Coagulation factor VII (Homo sapiens), sequence (P08709 213-466 limits assumed): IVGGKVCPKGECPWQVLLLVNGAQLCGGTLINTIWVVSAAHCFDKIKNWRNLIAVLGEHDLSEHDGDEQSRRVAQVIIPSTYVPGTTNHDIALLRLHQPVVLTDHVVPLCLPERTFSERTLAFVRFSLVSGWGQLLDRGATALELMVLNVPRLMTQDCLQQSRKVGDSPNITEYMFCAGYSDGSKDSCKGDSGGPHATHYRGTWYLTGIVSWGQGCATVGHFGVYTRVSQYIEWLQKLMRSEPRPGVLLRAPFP
Cytochrome P450 2C19, sequence (P33261 whole entry): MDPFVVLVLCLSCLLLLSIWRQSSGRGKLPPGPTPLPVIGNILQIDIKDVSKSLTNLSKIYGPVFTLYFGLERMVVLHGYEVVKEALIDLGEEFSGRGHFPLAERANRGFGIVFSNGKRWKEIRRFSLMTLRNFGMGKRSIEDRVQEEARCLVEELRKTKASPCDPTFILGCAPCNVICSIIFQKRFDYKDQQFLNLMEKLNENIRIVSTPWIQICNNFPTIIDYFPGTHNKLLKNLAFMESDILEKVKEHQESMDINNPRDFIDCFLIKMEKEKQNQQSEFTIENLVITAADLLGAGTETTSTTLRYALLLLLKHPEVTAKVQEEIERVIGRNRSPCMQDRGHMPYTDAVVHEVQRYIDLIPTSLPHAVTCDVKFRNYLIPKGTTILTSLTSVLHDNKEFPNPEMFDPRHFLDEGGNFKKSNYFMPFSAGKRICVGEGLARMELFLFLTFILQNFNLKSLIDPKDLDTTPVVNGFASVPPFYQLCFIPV
Neutrophil elastase (Homo sapiens), sequence (P08246 whole entry): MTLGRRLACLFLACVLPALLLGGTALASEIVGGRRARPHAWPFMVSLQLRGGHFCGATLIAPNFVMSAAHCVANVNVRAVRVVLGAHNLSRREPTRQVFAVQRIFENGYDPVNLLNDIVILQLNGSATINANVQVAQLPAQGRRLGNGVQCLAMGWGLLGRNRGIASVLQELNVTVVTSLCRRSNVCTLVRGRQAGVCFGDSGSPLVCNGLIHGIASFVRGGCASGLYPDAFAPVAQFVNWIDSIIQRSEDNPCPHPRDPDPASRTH
Coagulation factor X (Homo sapiens), sequence (P00742 41-179 limits assumed): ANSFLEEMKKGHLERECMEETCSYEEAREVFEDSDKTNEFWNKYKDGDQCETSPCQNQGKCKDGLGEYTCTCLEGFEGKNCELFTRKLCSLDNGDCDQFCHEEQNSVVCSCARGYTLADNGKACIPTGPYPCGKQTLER
Coagulation factor X (Homo sapiens), sequence (P00742 235-488 limits assumed): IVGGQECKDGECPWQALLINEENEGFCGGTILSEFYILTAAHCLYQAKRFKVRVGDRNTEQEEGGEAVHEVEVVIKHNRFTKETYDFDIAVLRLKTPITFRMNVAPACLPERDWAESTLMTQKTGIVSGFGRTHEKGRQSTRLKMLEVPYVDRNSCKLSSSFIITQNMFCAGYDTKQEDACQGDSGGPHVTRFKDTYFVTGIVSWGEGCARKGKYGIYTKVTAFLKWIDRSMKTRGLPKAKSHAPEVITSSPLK
Cytochrome P450 3A4, sequence (P08684 whole entry): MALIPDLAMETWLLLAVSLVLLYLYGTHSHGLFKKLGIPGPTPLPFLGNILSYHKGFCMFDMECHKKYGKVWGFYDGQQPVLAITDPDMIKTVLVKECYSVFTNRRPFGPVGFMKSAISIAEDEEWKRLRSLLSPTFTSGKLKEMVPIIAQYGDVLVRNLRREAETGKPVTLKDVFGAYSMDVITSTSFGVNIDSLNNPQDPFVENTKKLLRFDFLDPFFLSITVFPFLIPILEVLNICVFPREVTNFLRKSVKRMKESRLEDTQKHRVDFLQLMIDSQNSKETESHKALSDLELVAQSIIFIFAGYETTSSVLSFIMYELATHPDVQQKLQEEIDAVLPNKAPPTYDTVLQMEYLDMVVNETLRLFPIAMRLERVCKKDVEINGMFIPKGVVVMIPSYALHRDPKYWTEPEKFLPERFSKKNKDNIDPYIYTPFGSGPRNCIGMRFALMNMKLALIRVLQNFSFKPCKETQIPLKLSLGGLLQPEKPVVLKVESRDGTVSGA
Amine oxidase [flavin-containing] B, sequence (P27338 whole entry): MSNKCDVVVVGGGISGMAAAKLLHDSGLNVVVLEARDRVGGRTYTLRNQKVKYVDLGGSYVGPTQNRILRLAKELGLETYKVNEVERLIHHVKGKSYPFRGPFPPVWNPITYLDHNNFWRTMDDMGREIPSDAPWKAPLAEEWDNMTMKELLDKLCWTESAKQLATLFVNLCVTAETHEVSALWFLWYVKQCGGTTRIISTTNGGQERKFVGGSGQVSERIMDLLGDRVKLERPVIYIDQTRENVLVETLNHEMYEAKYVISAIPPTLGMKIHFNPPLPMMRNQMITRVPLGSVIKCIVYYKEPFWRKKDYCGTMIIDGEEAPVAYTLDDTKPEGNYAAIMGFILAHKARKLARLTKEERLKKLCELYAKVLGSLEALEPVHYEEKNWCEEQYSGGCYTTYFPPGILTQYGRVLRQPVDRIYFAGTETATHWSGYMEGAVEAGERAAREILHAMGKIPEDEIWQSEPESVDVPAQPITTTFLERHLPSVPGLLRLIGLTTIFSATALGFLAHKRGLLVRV
Amine oxidase [flavin-containing] A, sequence (P21397 whole entry): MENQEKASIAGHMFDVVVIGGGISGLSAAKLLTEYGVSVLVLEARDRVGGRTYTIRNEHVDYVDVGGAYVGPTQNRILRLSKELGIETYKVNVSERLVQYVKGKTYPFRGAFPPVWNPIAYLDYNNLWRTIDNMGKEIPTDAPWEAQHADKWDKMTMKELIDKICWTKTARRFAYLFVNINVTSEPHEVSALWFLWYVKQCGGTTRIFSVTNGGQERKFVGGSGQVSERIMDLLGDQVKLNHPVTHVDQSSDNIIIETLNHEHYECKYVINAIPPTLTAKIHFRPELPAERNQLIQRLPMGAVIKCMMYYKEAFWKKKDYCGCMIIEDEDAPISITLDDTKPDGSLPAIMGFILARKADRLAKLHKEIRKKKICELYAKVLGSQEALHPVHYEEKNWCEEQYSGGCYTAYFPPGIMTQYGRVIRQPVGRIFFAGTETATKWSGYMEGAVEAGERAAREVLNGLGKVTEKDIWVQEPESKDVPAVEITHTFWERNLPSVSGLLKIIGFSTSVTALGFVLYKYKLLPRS
Cytochrome P450 1A2, sequence (P05177 whole entry): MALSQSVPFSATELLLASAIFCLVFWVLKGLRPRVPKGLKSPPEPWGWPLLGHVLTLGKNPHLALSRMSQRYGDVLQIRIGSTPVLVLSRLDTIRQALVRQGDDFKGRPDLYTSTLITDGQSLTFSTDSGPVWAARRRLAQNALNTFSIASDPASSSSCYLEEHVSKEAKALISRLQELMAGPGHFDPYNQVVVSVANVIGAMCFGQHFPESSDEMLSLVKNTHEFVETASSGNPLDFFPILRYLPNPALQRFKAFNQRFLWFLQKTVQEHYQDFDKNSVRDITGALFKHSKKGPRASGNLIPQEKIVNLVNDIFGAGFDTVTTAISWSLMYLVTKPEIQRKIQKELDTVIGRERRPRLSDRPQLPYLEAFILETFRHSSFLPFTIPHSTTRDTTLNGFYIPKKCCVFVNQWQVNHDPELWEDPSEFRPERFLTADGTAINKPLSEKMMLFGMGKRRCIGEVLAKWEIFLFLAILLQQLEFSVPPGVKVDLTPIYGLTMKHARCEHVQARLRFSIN
Cytochrome P450 2C9, sequence (P11712 whole entry): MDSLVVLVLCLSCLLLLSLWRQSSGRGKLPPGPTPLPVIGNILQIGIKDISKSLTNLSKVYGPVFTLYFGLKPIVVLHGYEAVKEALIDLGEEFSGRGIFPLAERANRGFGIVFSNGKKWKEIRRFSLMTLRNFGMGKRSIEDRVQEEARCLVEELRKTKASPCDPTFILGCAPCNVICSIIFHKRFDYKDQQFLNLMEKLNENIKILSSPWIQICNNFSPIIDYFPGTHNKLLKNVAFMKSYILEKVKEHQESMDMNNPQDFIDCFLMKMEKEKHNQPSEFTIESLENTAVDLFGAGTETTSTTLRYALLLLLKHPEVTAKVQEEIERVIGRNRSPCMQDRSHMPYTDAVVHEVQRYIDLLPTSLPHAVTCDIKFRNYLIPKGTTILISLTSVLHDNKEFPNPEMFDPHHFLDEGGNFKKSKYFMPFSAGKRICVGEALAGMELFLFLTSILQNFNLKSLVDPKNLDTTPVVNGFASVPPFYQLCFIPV
Chymase (Homo sapiens), sequence (P23946 whole entry): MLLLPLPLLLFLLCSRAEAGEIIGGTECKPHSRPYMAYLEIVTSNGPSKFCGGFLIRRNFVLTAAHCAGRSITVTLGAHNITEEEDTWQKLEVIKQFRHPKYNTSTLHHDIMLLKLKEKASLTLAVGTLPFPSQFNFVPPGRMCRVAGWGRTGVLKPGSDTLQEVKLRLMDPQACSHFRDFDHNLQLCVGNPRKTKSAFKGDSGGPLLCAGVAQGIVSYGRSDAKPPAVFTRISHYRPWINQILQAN
Cathepsin G (Homo sapiens), sequence (P08311 whole entry): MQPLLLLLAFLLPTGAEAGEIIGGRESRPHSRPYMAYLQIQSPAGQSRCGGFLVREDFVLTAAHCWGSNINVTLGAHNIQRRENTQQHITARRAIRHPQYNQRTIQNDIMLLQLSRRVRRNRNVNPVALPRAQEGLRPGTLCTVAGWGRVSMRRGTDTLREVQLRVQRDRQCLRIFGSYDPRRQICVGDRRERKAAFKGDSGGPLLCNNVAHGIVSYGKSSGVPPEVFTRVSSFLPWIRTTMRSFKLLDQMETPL

| SMILES | IC50 [1] [nM] | IC50 (Trypsin) [nM] | Ki [1] [nM] | also measured |
| --- | --- | --- | --- | --- |
| N=C(N)c1ccc2c(c1)C1(CCN(C(=O)c3ccc(C#Cc4ccccc4)o3)CC1)CO2 | 4.5 | 1400 | – | Ratio IC50 (Homo sapiens [2]): 300 |
| NCc1ccc2c(c1)C1(CCN(C(=O)c3ccc(-c4ccccc4)o3)CC1)CO2 | 28 | 8600 | – | – |
| NCc1ccc2c(c1)C1(CCN(C(=O)c3ccc(C#Cc4ccccc4)o3)CC1)CN2S(=O)(=O)c1ccccc1 | 5.7 | 6700 | 16 | – |
| NCc1ccc2c(c1)C1(CCN(C(=O)c3ccc(C#Cc4ccccc4)o3)CC1)CO2.O=C(O)c1ccccc1 | – | – | – | Activity (Cavia porcellus [13]): 65%; Activity (Cavia porcellus [14]): 20%; Activity (Cavia porcellus [15]): 90%; concentration (Plasma): 400 nM |
| Cc1ccccc1C#Cc1ccc(C(=O)N2CCC3(CC2)COc2ccc(CN)cc23)o1 | 1.2 | 12000 | 4 | – |
| CC(=O)N1C[C@H](O)C[C@H]1C(=O)NC(CCCNC(=N)N)C(=O)c1nc2ccccc2s1 (some centres not stated) | 13 | – | 10 | – |
| NCc1ccc2c(c1)C1(CCN(C(=O)c3ccc(C#Cc4ccc(O)cc4)o3)CC1)CO2 | 3200 | 23000 | – | – |
| COc1ccccc1C#Cc1ccc(C(=O)N2CCC3(CC2)COc2ccc(CN)cc23)o1 | 13 | 5500 | – | – |
| NCc1ccc2c(c1)C1(CCN(C(=O)c3ccc(C#Cc4ccccc4)o3)CC1)CO2 [listing 2 of 2 here] | – | – | – | inhibition [16]: < 15%; inhibition [17]: < 15%; inhibition [18]: < 15%; inhibition [19]: < 15%; inhibition [20]: < 15%; inhibition [21]: < 30%; inhibition (Chymase (Homo sapiens)): < 30%; inhibition [22]: < 15%; inhibition [23]: < 15%; inhibition [24]: < 15%; Activity (Ovis aries [25]): inactive; Activity (Ovis aries [26]): Active; inhibition [27]: < 15%; inhibition [28]: < 30%; Activity (Ovis aries [29]): Active |
| NCc1ccc2c(c1)C1(CCN(C(=O)c3ccc(C#Cc4ccccc4Cl)o3)CC1)CO2 | 5.2 | 38000 | 3.4 | – |
| N/N=C(\N)c1ccc2c(c1)C1(CCN(C(=O)c3ccc(C#Cc4ccccc4)o3)CC1)CO2 | 59 | > 50000 | – | – |
| NCc1cccc(C2CCN(C(=O)c3ccc(C#Cc4ccccc4)o3)CC2)c1 | – | – | 8.7 | – |
| NC(=O)c1ccc2c(c1)C1(CCN(C(=O)c3ccc(C#Cc4ccccc4)o3)CC1)CO2 | – | 39000 | – | inhibition (Homo sapiens [30]): 29% |
| C/N=C(/N)c1ccc2c(c1)C1(CCN(C(=O)c3ccc(C#Cc4ccccc4)o3)CC1)CO2 | 780 | > 50000 | – | – |
| CS(=O)(=O)N1CC2(CCN(C(=O)c3ccc(C#Cc4ccccc4)o3)CC2)c2cc(CN)ccc21 | 1.8 | > 50000 | 7.1 | – |

The next lines start with results.

| IC50 [1] [nM] | IC50 (Trypsin) [nM] | Ki [1] [nM] | SMILES | also measured |
| --- | --- | --- | --- | --- |
| – | 18000 | – | NCc1ccc2c(c1)C1(CCN(C(=O)c3ccc(C#Cc4ccccc4)o3)CC1)CO2 [listing 1 of 2 here] | half-life [3]: 7 h; bioavailability [4]: 65%; Cmax [5]: 900 nM; IC50 [6]: 72000 nM; IC50 (Cytochrome P450 2C19): > 20000 nM; remaining at 0.5 h (monoamine oxidase B): 95%; IC50 [7]: 23000 nM; remaining at 1 h [8]: 100%; IC50 (Cytochrome P450 2C9): > 20000 nM; IC50 (Cytochrome P450 1A2): > 20000 nM; IC50 (Cytochrome P450 3A4): > 20000 nM; Ki (Trypsin): 2500 nM; Vd (Canis familiaris): 16 L/kg; Cmax [9]: 1100 nM; IC50 (Cytochrome P450 2D6): > 20000 nM; half-life [10]: 27 h; bioavailability [11]: 100%; Vd (Rattus norvegicus): 17 L/kg; half-life [12]: > 1.67 h |
| 4.3 | 12000 | 3 | NCc1ccc2c(c1)C1(CCN(C(=O)c3ccc(C#Cc4ccccc4F)o3)CC1)CO2 | – |
| 90 | 9100 | – | NCc1ccc2c(c1)C1(CCN(C(=O)c3ccc(Sc4ccccc4)o3)CC1)CO2 | – |
| 82 | 47000 | – | NCc1ccc2c(c1)C1(CCN(C(=O)c3ccc(CCc4ccccc4)o3)CC1)CO2 | – |
| 15 | > 50000 | – | CC(=O)N1CC2(CCN(C(=O)c3ccc(C#Cc4ccccc4)o3)CC2)c2cc(CN)ccc21 | – |
| – | – | 31 | NCc1cccc(C2CCN(C(=O)c3ccc(C#Cc4ccccc4F)o3)CC2)c1 | – |
| 700 | 13000 | – | CC(C)(C)c1ccc(C#Cc2ccc(C(=O)N3CCC4(CC3)COc3ccc(CN)cc34)o2)cc1 | – |
| 3.1 | 7700 | – | NCc1ccc2c(c1)C1(CC2)CCN(C(=O)c2ccc(C#Cc3ccccc3)o2)CC1 | – |
| 23 | > 50000 | – | NCc1ccc2c(c1)C1(CCN(C(=O)c3ccc(C#Cc4ccccc4)o3)CC1)CN2 | – |
| 8.3 | 13000 | – | Cc1ccc(C#Cc2ccc(C(=O)N3CCC4(CC3)COc3ccc(CN)cc34)o2)cc1 | – |
